# Assay outcomes (PubChem)
# An excerpt weighted towards active compounds, which were near 3.6% of everything screened.
# RAM inhibit: inhibitors of the yeast RAM network, primary screen, dse1pr::URA3 reporter, 5-FOA selection; actives 1.8% (n = 190,000); S. cerevisiae dse1pr::URA3 reporter, 5-FOA growth OD615, 2 d; analog-sensitive cbk1-as2 kinase mutant strain; inhibition, % at 50 µM;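 active = inhibition above a set limit, 3 SD over mean compound inhibition, cut at about 8.4% in these data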;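 also: 0% = DMSO-only wells with no growth and 100% = 10 µM 1-NA-PP1 full growth; inhibition rescues growth on 5-FOA so higher OD means more RAM inhibition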
# BB579 growth dn: growth inhibitors of yeast BB579 in restrictive medium, primary screen, yeast lifespan-shortening project, S. cerevisiae; OD615, 48 h; inhibition, % at 10 µM; actives 0.51% (n = 140,000); AID 804, 2007;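 active = inhibition above a set limit, 3 SD over the mean compound inhibition, cut at about 44% in these data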
#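 System: Saccharomyces cerevisiae DeaD strain BB579, replicative lifespan model yeast | Buffer or medium: Restrictive glucose-based CSMM-D medium | Times: 4 h preincubation and 48 h exposure at 30 °C | Detection: OD615 turbidity measurement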
# Phagocytosis inh: inhibitors of macrophage phagocytosis, primary screen, imaging, J774A.1 cells, IgG beads | J774A.1 macrophage IgG-bead phagocytosis | inhibition, % at 5 µM | actives 0.07% (n = 110,000);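 active = inhibition above the mean of the plate negative controls plus 5 SD, cut at about 13% in these data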;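 also: phagocytic index as fraction of beads internalized from green versus red external bead signal; plate controls were DMSO negative control for no effect and cytochalasin-D positive control for full effect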
# Measles CPE: compounds protecting cells from measles virus cytopathic effect, primary screen, measles RdRp inhibitor project, single point, MLSMR library, absorbance; Measles virus-infected cells, CPE protection; protection (pct of control), % at 4 µM; actives 1.5% (n = 140,000); in the data active = protection mostly above about 24%, no sharp cut-off; inactive = mostly below about 26%
# Yeast lifespan up: compounds extending yeast replicative lifespan, primary screen, S. cerevisiae, OD615 | AID 775, 2007 | S. cerevisiae growth with nicotinamide; deaD strain in restrictive glucose medium | inhibition of the nicotinamide effect, % at 10 µM | actives 0.68% (n = 130,000);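 active = inhibition above a set limit, placed 3 SD over the median of all compounds, cut at about 26% in these data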;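 also: 0% = nicotinamide-treated wells and 100% = cells grown without nicotinamide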
#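 Test system – modified budding yeast, DeaD strain · Compound – single dose 10 µM compound, 0.25% DMSO · Times – culture preincubation 4 h, compound exposure 48 h, both 30 °C · Detection – optical density (absorbance) at 615 nm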
# An asterisk follows results filed as active; · = no result given.
SMILES,RAM inhibit,BB579 growth dn,Phagocytosis inh,Measles CPE,Yeast lifespan up
O=C(Nc1cnn(Cc2ccc(F)cc2)c1)c1cc2nc(-c3ccco3)cc(C(F)(F)F)n2n1,9.5*,-36,-1,17,-3
COc1ccc(CCNC(=O)c2cn3ccc(C)cc3n2)cc1OC,1,·,·,·,·
O=C(O)c1ccccc1Cc1nc2cc(Cl)ccc2c(=O)[nH]1,8.6*,·,·,·,·
CCOC(=O)C1=C(O)/C(=C/c2ccc(OCC(=O)O)c(OC)c2)SC1=Nc1ccc(OCC)cc1,4,-37,3,17,1
C/C(N)=C(/C#N)C(=O)COC(=O)c1ccccc1C(=O)c1ccc(C)cc1,2,·,·,·,·
N#Cc1cc(C(=O)c2cc(F)ccc2O)cn(-c2nccs2)c1=O,1,-28,-9,6,41*
O=c1[nH]c(Nc2ccccc2)cc2ccccc12,0,48*,·,7,-19
CCOC(=O)CN1C(=O)N[C@H](c2ccc(Br)cc2)C(C(C)=O)=C1C,-1,-45,·,9,46*
COc1ccc([N+](=O)[O-])cc1N(CC(=O)N(C)C)S(C)(=O)=O,3,·,·,·,·
O=C(/C=C/c1cn(-c2ccccc2)nc1-c1cccc(Cl)c1)N1CCN(c2ccccn2)CC1,-1,·,·,·,·
O=C(NCCc1ccccc1)c1cccnc1N1CCCCCC1,1,-47,0,36*,7
O=C1C2=C(NC(=S)NC2c2ccc(Cl)cc2)NC(c2ccc(Cl)cc2)N1c1ccc(Cl)cc1 (stereo not given),0,-50,·,9,-8
COc1ccc(-c2nc(N3CCOCC3)nc3n[nH]c(N)c23)cc1,3,-48,6,28*,-10
O=C(CCCCCn1c(SCC(=O)c2ccccc2)nc2ccccc2c1=O)NCc1ccco1,8,-70,-2,5,6
O=C1CCC(=O)N1c1ccc(CSc2nnnn2C2CCCCC2)cc1,1,-10,2,19*,-5
Nc1c(C(=O)O)ccc2c1C(=O)c1ccccc1C2=O,0,·,·,·,·
COC(=O)c1cc(=O)n(Cc2ccco2)c(=Nc2ccc(F)c(Cl)c2)s1,1,-35,0,12,2
CCCn1c(C)cc(C(=O)COc2ncnc3sccc23)c1C,1,0,-3,1,49*
COC(=O)c1ccccc1N1C(=O)C2C(C1=O)[C@H]1C=C[C@@H]2C1 (stereo not given in full),1,5,-2,101*,-7
CCCCNC(=S)NCc1ccc2c(c1)cc(C)n2C,6,45*,·,9,-2
CN(c1ccc(O)cc1)c1nc(-c2ccccc2)cs1,0,82*,0,13,-12
CCOC(=O)C1CCN(C(c2cc(OC)c(OC)c(OC)c2)c2sc3nc(C)nn3c2O)CC1 (stereo not given),1,4,-2,2,-6
Cc1ccccc1Oc1cc(-n2ncc(Cl)c(Cl)c2=O)ncn1,1,-31,-3,2,46*
C=CCSC1=NN2CCS(=O)(=O)N=C2S1,1,·,·,·,·
Cc1ccc(-c2cc(-c3ccccc3C)[nH]n2)c(O)c1,5,100*,·,18,·
SMILES,RAM inhibit,BB579 growth dn,Phagocytosis inh,Measles CPE,Yeast lifespan up
C=C(C)CNC(=S)N/N=C1\CCCCc2ccccc21,2,-20,-2,15,1
Cc1c(NS(=O)(=O)c2cccc(C(=O)OCC(=O)N(C)C3CCCCC3)c2)c(=O)n(-c2ccccc2)n1C,1,·,·,·,·
Cc1ccc(NC(=O)Cn2cccc2)cc1C,-1,-1,·,29,-17
Cc1cc(NCCCn2ccnc2)n2nc(-c3ccc(Cl)cc3)cc2n1,1,·,·,·,·
COC(=O)CC1=NN(c2ccccc2)C(=O)/C1=C\c1ccc(OC)cc1,9.5*,-38,-10,20,53*
CCN(CC)S(=O)(=O)c1ccc(Cl)c(C(=O)NC)c1,1,-12,0,45*,-5
O=C(Nc1ccccc1C(F)(F)F)c1cc(S(=O)(=O)N2CCC3(CC2)OCCO3)ccc1F,3,-38,0,12,-5
C/C(O)=C\c1nc2ccccc2oc1=O,0,0,·,28*,-4
COc1cccc(C(=O)NCc2ccc3c(c2)cc(C)n3C)c1,10*,·,·,·,·
Cc1cccc(Cc2cnc(NC(=O)c3ccc(C)o3)s2)c1,8.8*,-20,2,4,-21
CC(C)CC(=O)NCCCN1CCN(CCCNC(=O)CC(C)C)CC1,0,-6,·,25,·
COC(=O)N/N=C/c1ccc(-c2cc(Cl)ccc2Cl)o1,3,-21,-14,2,-5
Cc1ccc(S(=O)(=O)Nc2ccc(SC(F)F)cc2)c(C)c1,5,61*,-13,14,-3
COc1ccc2nc(SCCN(C)C)[nH]c2c1,1,·,·,·,·
CC1=CC2=NC(=O)/C(=C\c3cccn3CCOc3cccc(C)c3)C(=N)N2O1,9.3*,-15,-9,17,16
COc1cccc(OC)c1C(=O)N1CCN(S(=O)(=O)c2ccc(C)cc2)CC1,3,-31,-1,42*,-2
O=C(N/N=C/c1cccc(F)c1)c1cc(-c2ccco2)nc2ccccc12,5,0,-1,4,-8
COC(=O)c1nn(-c2cccc(C)c2)c2nnc(Cc3ccccc3)c(=O)n12,1,-16,-1,9,26*
CCc1ccc(OCC(=O)NC(NC(=S)Nc2ccc(Cl)cc2)C(Cl)(Cl)Cl)cc1 (stereo not given),9.5*,-20,·,3,7
COC(=O)c1[nH]c2cccc(Cl)c2c1NC(=O)CN(C)C1CCCCC1,2,-50,0,4,-2
Cc1ccc(C(=O)/C=C\C(=O)c2ccc(C)cc2)cc1,3,4,4,0,65*
O=C1C(Cl)=C(N2CCCCC2)C(=O)C(Cl)=C1c1cnc(N2CCCCC2)s1,9.5*,-28,·,1,·
Cc1ccccc1CSc1nc(-c2ccccc2)cc(=O)[nH]1,4,-17,-8,21,4
COc1ccc(S(=O)(=O)N2CCOCC2)cc1NC(=O)c1ccccc1-c1ccc(C(F)(F)F)cc1,7,-10,11,9,-2
COc1ccccc1C(=O)NCCCNc1ccc([N+](=O)[O-])cc1,5,-17,-11,27*,-5
O=C(Nc1ccccc1N1CCOCC1)C1(c2ccc(Cl)cc2)CCC1,9.2*,·,·,·,·
N#Cc1sc2nc(-c3cccs3)cc(-c3ccc(Cl)cc3)c2c1N,5,-3,·,4,-25
